Experimental data published in ChEMBL document CHEMBL5058577, “EUbOPEN Chemogenomics Library 2 (Multiplex)” (2022).

System: Fibroblast
Assay: Multiplex assay against human fibroblast
Assay type: toxicity, cell-based
Method in brief: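 Phenotypes for tubulin, mitochondrial mass and membrane permeability are expressed as per cents of healthy-nucleus cells. Cells were stained live at seeding with Hoechst33342, BioTracker Green Microtubule Cytoskeleton Dye, MitoTracker Red and Annexin V Alexa Fluor 680, then imaged after compound addition on a CQ1 microscope at 37°C and 5% CO2. Machine-learning gating in CellPathfinder separated Hoechst high-intensity objects from normal cells, divided normal cells by nuclear state (healthy, pyknosed, fragmented) and divided pyknosed cells into mitotic or apoptotic.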

[1] = 12 h, 1 µM, compound concentration 1 uM, replicate 1
[2] = 12 h, 1 µM, compound concentration 1 uM, replicate 2
[3] = 12 h, 10 µM, compound concentration 10 uM, replicate 1
[4] = 12 h, 10 µM, compound concentration 10 uM, replicate 2
[5] = 24 h, 1 µM, compound concentration 1 uM, replicate 1
[6] = 24 h, 1 µM, compound concentration 1 uM, replicate 2
[7] = 24 h, 10 µM, compound concentration 10 uM, replicate 1
[8] = 24 h, 10 µM, compound concentration 10 uM, replicate 2
[9] = 48 h, 1 µM, compound concentration 1 uM, replicate 1
[10] = 48 h, 1 µM, compound concentration 1 uM, replicate 2
[11] = 48 h, 10 µM, compound concentration 10 uM, replicate 1
[12] = 48 h, 10 µM, compound concentration 10 uM, replicate 2

COc1cccc2c1c(NS(=O)(=O)c1ccc(Cl)s1)nn2Cc1cccc(CNC(=O)C(C)(C)O)c1
Population Apoptotic (%) [1]: 43%
Population Fragmented Nuclei (%) [1]: 16%
Population Healthy Nuclei (%) [1]: 66%
Population Hoechst High Intensity Objects (%) [1]: 0%
Population Membrane Permeable-Phenotype (%) [1]: 1%
Population Mitochondria Different-Phenotype (%) [1]: 2%
Population Mitotic Cells (%) [1]: 56%
Population Normal (%) [1]: 99%
Population Pyknosed Nuclei (%) [1]: 17%
Population Tubulin-Different-Phenotype (%) [1]: 27%
Total Cell Count [1]: 134
Population Apoptotic (%) [2]: 33%
Population Fragmented Nuclei (%) [2]: 26%
Population Healthy Nuclei (%) [2]: 54%
Population Membrane Permeable-Phenotype (%) [2]: 4%
Population Mitochondria Different-Phenotype (%) [2]: 1%
Population Mitotic Cells (%) [2]: 66%
Population Normal (%) [2]: 100%
Population Pyknosed Nuclei (%) [2]: 18%
Population Tubulin-Different-Phenotype (%) [2]: 18%
Total Cell Count [2]: 112
Population Apoptotic (%) [3]: 42%
Population Fragmented Nuclei (%) [3]: 13%
Population Healthy Nuclei (%) [3]: 72%
Population Hoechst High Intensity Objects (%) [3]: 2%
Population Membrane Permeable-Phenotype (%) [3]: 1%
Population Mitochondria Different-Phenotype (%) [3]: 11%
Population Mitotic Cells (%) [3]: 57%
Population Normal (%) [3]: 97%
Population Pyknosed Nuclei (%) [3]: 13%
Population Tubulin-Different-Phenotype (%) [3]: 37%
Total Cell Count [3]: 211
Population Apoptotic (%) [4]: 41%
Population Fragmented Nuclei (%) [4]: 24%
Population Healthy Nuclei (%) [4]: 55%
Population Hoechst High Intensity Objects (%) [4]: 7%
Population Membrane Permeable-Phenotype (%) [4]: 7%
Population Mitochondria Different-Phenotype (%) [4]: 4%
Population Mitotic Cells (%) [4]: 58%
Population Normal (%) [4]: 92%
Population Pyknosed Nuclei (%) [4]: 19%
Population Tubulin-Different-Phenotype (%) [4]: 55%
Total Cell Count [4]: 174
Population Apoptotic (%) [5]: 55%
Population Fragmented Nuclei (%) [5]: 19%
Population Healthy Nuclei (%) [5]: 68%
Population Hoechst High Intensity Objects (%) [5]: 2%
Population Membrane Permeable-Phenotype (%) [5]: 2%
Population Mitochondria Different-Phenotype (%) [5]: 3%
Population Mitotic Cells (%) [5]: 44%
Population Normal (%) [5]: 97%
Population Pyknosed Nuclei (%) [5]: 12%
Population Tubulin-Different-Phenotype (%) [5]: 28%
Total Cell Count [5]: 144
Population Apoptotic (%) [6]: 50%
Population Fragmented Nuclei (%) [6]: 28%
Population Healthy Nuclei (%) [6]: 49%
Population Hoechst High Intensity Objects (%) [6]: 1%
Population Membrane Permeable-Phenotype (%) [6]: 7%
Population Mitochondria Different-Phenotype (%) [6]: 5%
Population Mitotic Cells (%) [6]: 50%
Population Normal (%) [6]: 98%
Population Pyknosed Nuclei (%) [6]: 22%
Population Tubulin-Different-Phenotype (%) [6]: 35%
Total Cell Count [6]: 110
Population Apoptotic (%) [7]: 48%
Population Fragmented Nuclei (%) [7]: 11%
Population Healthy Nuclei (%) [7]: 74%
Population Hoechst High Intensity Objects (%) [7]: 2%
Population Membrane Permeable-Phenotype (%) [7]: 1%
Population Mitochondria Different-Phenotype (%) [7]: 7%
Population Mitotic Cells (%) [7]: 52%
Population Normal (%) [7]: 97%
Population Pyknosed Nuclei (%) [7]: 13%
Population Tubulin-Different-Phenotype (%) [7]: 30%
Total Cell Count [7]: 190
Population Apoptotic (%) [8]: 50%
Population Fragmented Nuclei (%) [8]: 22%
Population Healthy Nuclei (%) [8]: 55%
Population Hoechst High Intensity Objects (%) [8]: 8%
Population Membrane Permeable-Phenotype (%) [8]: 6%
Population Mitochondria Different-Phenotype (%) [8]: 2%
Population Mitotic Cells (%) [8]: 50%
Population Normal (%) [8]: 92%
Population Pyknosed Nuclei (%) [8]: 22%
Population Tubulin-Different-Phenotype (%) [8]: 48%
Total Cell Count [8]: 175
Population Apoptotic (%) [9]: 62%
Population Fragmented Nuclei (%) [9]: 21%
Population Healthy Nuclei (%) [9]: 66%
Population Hoechst High Intensity Objects (%) [9]: 5%
Population Membrane Permeable-Phenotype (%) [9]: 1%
Population Mitochondria Different-Phenotype (%) [9]: 5%
Population Mitotic Cells (%) [9]: 37%
Population Normal (%) [9]: 94%
Population Pyknosed Nuclei (%) [9]: 12%
Population Tubulin-Different-Phenotype (%) [9]: 30%
Total Cell Count [9]: 135
Population Apoptotic (%) [10]: 75%
Population Fragmented Nuclei (%) [10]: 26%
Population Healthy Nuclei (%) [10]: 60%
Population Hoechst High Intensity Objects (%) [10]: 2%
Population Membrane Permeable-Phenotype (%) [10]: 8%
Population Mitochondria Different-Phenotype (%) [10]: 3%
Population Mitotic Cells (%) [10]: 25%
Population Normal (%) [10]: 97%
Population Tubulin-Different-Phenotype (%) [10]: 55%
Total Cell Count [10]: 99
Population Apoptotic (%) [11]: 63%
Population Fragmented Nuclei (%) [11]: 13%
Population Healthy Nuclei (%) [11]: 73%
Population Hoechst High Intensity Objects (%) [11]: 5%
Population Membrane Permeable-Phenotype (%) [11]: 3%
Population Mitochondria Different-Phenotype (%) [11]: 10%
Population Mitotic Cells (%) [11]: 36%
Population Normal (%) [11]: 94%
Population Pyknosed Nuclei (%) [11]: 12%
Population Tubulin-Different-Phenotype (%) [11]: 40%
Total Cell Count [11]: 187
Population Apoptotic (%) [12]: 51%
Population Fragmented Nuclei (%) [12]: 33%
Population Healthy Nuclei (%) [12]: 49%
Population Hoechst High Intensity Objects (%) [12]: 6%
Population Mitochondria Different-Phenotype (%) [12]: 4%
Population Mitotic Cells (%) [12]: 48%
Population Normal (%) [12]: 93%
Population Pyknosed Nuclei (%) [12]: 17%
Population Tubulin-Different-Phenotype (%) [12]: 43%
